Reference: ChEMBL document CHEMBL6182837, “Discovery and biological evaluation of nitrofuranyl-pyrazolopyrimidine hybrid conjugates as potent antimicrobial agents targeting Staphylococcus aureus and methicillin-resistant S. aureus” (RSC Med Chem, 2025)
Converted amounts (≈) assume the structure as drawn. The source made the active and inactive calls. No cut-off for these calls is given here.

Tests used:
[1] = Terminal half life in male Balb/c mouse at 1 mg/kg, iv by LC-MS/MS analysis; assay type: ADME, organism-based; conditions: in vivo, read-out: beta t1/2 (converted)
In short: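 Balb/c mice dosed intravenously at 1 mg kg−1; plasma pharmacokinetic profile analysed for half-life, C0, AUC0−t and clearance.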

[2] = Cytotoxicity in human HepG2 cells incubated for 24 hrs by MTT assay; assay type: toxicity, cell-based
In short: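 HepG2 cells, 1 × 10^4 per well in DMEM/10% FBS, 24 h attachment; compounds 200 to 0.19 μg ml−1 for 24 h at 37 °C, 5% CO2; MTT 2.5 mg ml−1 for 3 h, formazan in DMSO, OD 570 nm; doxorubicin 10 μM control.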

Staphylococcus aureus [3] = assay: Inhibition of biofilm formation of Staphylococcus aureus ATCC 29213 incubated for 27 hrs by absorbance based method; assay type: functional, organism-based
Staphylococcus aureus [4] = assay: Antibacterial activity against Staphylococcus aureus SA-1199B overexpressing NorA by Alamar blue staining based analysis; assay type: functional
Staphylococcus aureus [5] = assay: Antibacterial activity against Staphylococcus aureus SA-K2191 overexpressing MsrA by Alamar blue staining based analysis; assay type: functional
Staphylococcus aureus [6] = assay: Antibacterial activity against Staphylococcus aureus SA-K2192 overexpressing TetK by Alamar blue staining based analysis; assay type: functional
[7] = Cytotoxicity against mouse RAW264.7 cells incubated for 48 to 72 hrs by absorbance based assay; assay type: toxicity, cell-based
In short: (§1)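 MTT read-out: macrophage cells plated at 1 × 10^4 cells per well in DMEM with 10% FBS, 37 °C, 5% CO2; treatment 48 h and 72 h; 2.5 mg ml−1 MTT 3 h, formazan dissolved in DMSO, OD 570 nm; doxorubicin 10 μM control.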

RAW264.7 = assay: Cytotoxicity against mouse RAW264.7 cells up to 200 ug/ml incubated for 48 to 72 hrs by absorbance based assay; assay type: toxicity, cell-based; conditions: time 48-72 hrs, dose < 200 µg/ml; in short: as §1
Staphylococcus aureus [8] = assay: Additive antibacterial activity against methicillin-resistant Staphylococcus aureus ATCC 15187 assessed as fractional inhibitory concentration index at 0.075 ug/ml incubated up to 24 hrs in presence of vancomycin by checkerboard analysis; assay type: functional; conditions: dose 0.075 µg/ml
In short: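 Checkerboard microdilution in cation-adjusted MHB, done per CLSI. The compound and partner antibiotic were dissolved in DMSO. The antibiotic was serially diluted across the plate and the compound was twofold serially diluted into the wells to make the combinations. Each well received 0.1 ml of inoculum, a 0.5 McFarland suspension (1.5 × 10^8 CFU ml−1) diluted 1:100 in MHB. Plates were incubated 24 h at 37 °C, then read with Alamar blue (0.04%). FIC index was calculated.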

Staphylococcus aureus [9] = assay: Bacteriostatic activity against Staphylococcus aureus ATCC 29213 assessed as reduction in bacterial count incubated for 2 to 24 hrs by time-kill assay; assay type: functional, organism-based; conditions: time 2-24 hrs
Staphylococcus aureus [10] = assay: Bactericidal activity against methicillin-resistant Staphylococcus aureus ATCC 15187 assessed as reduction in bacterial count incubated for 2 to 24 hrs by time-kill assay; assay type: functional, organism-based; conditions: time 2-24 hrs
Staphylococcus aureus [11] = assay: Bactericidal activity against methicillin-resistant Staphylococcus aureus ATCC 15187 assessed as reduction in bacterial count at 2 times MIC measured after 8 to 10 hrs by time-kill assay; assay type: functional, organism-based; conditions: time 8-10 hrs
Staphylococcus aureus [12] = assay: Synergistic bactericidal activity against methicillin-resistant Staphylococcus aureus ATCC 15187 assessed as reduction in bacterial count at 0.075 ug/ml measured after 24 hrs in presence of rifampicin by time-kill assay; assay type: functional, organism-based; conditions: dose 0.075 µg/ml
Staphylococcus aureus [13] = assay: Induction of resistance development in methicillin-resistant Staphylococcus aureus ATCC 15187 at 0.5 MIC measured after […]; assay type: functional, organism-based; conditions: 0.5 M
In short: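 Bacteria serially passaged under sublethal drug exposure over 20 days, with MIC redetermined at each passage; vancomycin and norfloxacin as controls.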

Staphylococcus aureus [14] = assay: Induction of resistance development in methicillin-resistant Staphylococcus aureus ATCC 15187 assessed as fold increase in MIC at 0.5 MIC measured after 20 passages relative to control; assay type: functional
In short: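 Bacteria were serially passaged for 20 days after exposure to a sublethal drug concentration. MIC was determined at each passage. Vancomycin and norfloxacin were run as control agents.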

Staphylococcus aureus [15] = assay: Disruption of cell membrane integrity in methicillin-resistant Staphylococcus aureus ATCC 15187 assessed as red fluorescence at 1 to 2 times MIC incubated for 2.5 hrs by DAPI/PI staining based fluorescence microscopy; assay type: functional, organism-based
In short: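 Bacteria treated at 1× and 2× MIC, with vancomycin 2× MIC as control and an untreated blank; stained with DAPI (all cells) and propidium iodide (membrane-damaged cells); imaged by fluorescence microscopy, red PI signal taken as membrane damage.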

Staphylococcus aureus [16] = assay: Induction of membrane permeabilization in Staphylococcus aureus ATCC 29213 at 1 to 8 times MIC measured after 80 mins by PI staining based analysis relative to control; assay type: functional; conditions: 1.333 h
In short: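 PI permeabilization of S. aureus at 1×, 2×, 4×, 8× MIC followed over time up to 80 min; vancomycin 4× and 8× MIC as drug control; untreated blank; percentage permeabilization.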

Staphylococcus aureus [17] = assay: Antibacterial activity against Staphylococcus aureus ATCC 29213 infected in mouse RAW264.7 cells assessed as bacterial eradication by colony counting method; assay type: functional, organism-based
In short: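 RAW 264.7 macrophages infected with S. aureus, then treated with compound at multiples of MIC non-toxic to the cells; intracellular bacterial load enumerated as CFU ml−1; vancomycin comparator; one-way ANOVA versus infection control.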

[18] = Solubility of compound in water; assay type: physicochemical
[19] = Protein binding in plasma (unknown origin); assay type: ADME, cell-free
[20] = Lipophilicity, logD of compound; assay type: physicochemical; conditions: octanol/water
[21] = AUC (0 to infinity) in male Balb/c mouse at 1 mg/kg, iv by LC-MS/MS analysis; assay type: ADME, organism-based; conditions: in vivo
In short: (§2)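 Balb/c mice dosed 1 mg kg−1 intravenously or 30 mg kg−1 orally (2.5 mg kg−1 oral also given); plasma PK parameters derived.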

[22] = Volume of distribution in male Balb/c mouse at 1 mg/kg, iv by LC-MS/MS analysis; assay type: ADME, organism-based; conditions: in vivo; in short: as §2
[23] = Terminal half life in male Balb/c mouse at 30 mg/kg, po by LC-MS/MS analysis; assay type: ADME, organism-based; conditions: in vivo, read-out: beta t1/2 (converted); in short: as §2
Staphylococcus aureus [24] = assay: Antibacterial activity against methicillin-resistant Staphylococcus aureus ATCC 15187 infected in male Balb/c/c mouse assessed as reduction in bacterial load in lung at 50 to 100 mg/kg measured after 24 hrs by colony counting method; assay type: functional, organism-based; conditions: dose 50-100 mg/kg
In short: (§3)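 Mouse peritonitis model: 0.1 ml MRSA suspension (10^8 CFU ml−1) given intraperitoneally; treatment intraperitoneal at 50 or 100 mg kg−1 at 2 and 5 h post-infection, with saline and vancomycin (50 mg kg−1) controls; killed at 24 h; kidney and lung homogenates plated on Mueller–Hinton agar with 20 μg ml−1 ciprofloxacin, 24 h; CFU ml−1; unpaired t-test.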

Staphylococcus aureus [25] = assay: Antibacterial activity against methicillin-resistant Staphylococcus aureus ATCC 15187 infected in male Balb/c/c mouse assessed as reduction in bacterial load in kidney at 50 to 100 mg/kg measured after 24 hrs by colony counting method; assay type: functional, organism-based; conditions: dose 50-100 mg/kg; in short: as §3
J774.A1 = assay: Cytotoxicity against mouse J774.A1 cells up to 200 ug/ml incubated for 24 hrs by absorbance based assay

CCCc1nn(C)c2c(Nc3ccc(O)cc3)nc(-c3ccc([N+](=O)[O-])o3)nc12
half-life [1]: 30 min | IC50 at 24 h [2]: > 50 µg/mL | inhibition (Staphylococcus aureus [3]): Dose-dependent-effect | MIC (Staphylococcus aureus [4]): 0.6 µg/mL (≈ 1.52 µM) | MIC (Staphylococcus aureus [5]): 0.15 µg/mL (≈ 0.38 µM) | MIC (Staphylococcus aureus [6]): 0.3 µg/mL (≈ 0.761 µM) | IC50 [7]: > 100 µg/mL | Activity (RAW264.7): Non-toxic | fractional inhibitory concentration index (FICI) (Staphylococcus aureus [8]): 1 | Activity (Staphylococcus aureus [9]): Dose-dependent-effect | Activity (Staphylococcus aureus [10]): Dose-dependent-effect | Activity (Staphylococcus aureus [11]): Not active; Initial Killing Was Observed, But Exhibited Some Re-Growth After 8 To 10 Hrs | Activity (Staphylococcus aureus [12]): Moderate_effect | Activity (Staphylococcus aureus [13]): inactive | fold change (FC) (Staphylococcus aureus [14]): 3200 | Activity (Staphylococcus aureus [15]): Active | Activity (Staphylococcus aureus [16]): 60% | Activity (Staphylococcus aureus [17]): Dose-dependent-effect | solubility [18]: 1 µg/mL (≈ 2.54 µM) | PPB [19]: 99.1% | logD [20]: 2.92 | AUC(0-inf) [21]: 94.8 ng·h/mL | Vd [22]: 1.69 L/kg | half-life [23]: 21 min | Activity (Staphylococcus aureus [24]): Active; Significantly Lesser Effect Was Observed At 50 To 100 Mg/Kg Compared To Vancomycin | Activity (Staphylococcus aureus [25]): Active; Significantly Greater Effect Was Observed At 50 Mg/Kg Compared To Vancomycin | Activity (J774.A1): Non-toxic
